Series [1] can be described thus: Solubility of compound in diluted hydrochloric acid buffer solution at pH 3 at 25 deg C for 8 hrs. Type of series: physicochemical. A digest of the protocol: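 Compounds shaken in diluted hydrochloric acid buffer at pH 3, 25 °C for 8 h.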
Series [2] deals with A549. As to the kind of experiment: Cytotoxicity against human A549 cells expressing NQO1 after 2 hrs by MTT assay. It counts as functional, cell-based. Particulars: A549, 2 h. A digest of the protocol: (§1)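 MTT assay: cells in RPMI 1640 + 10% FBS seeded at 10,000 cells/mL, attached 16 h, exposed to compound in triplicate for 2 h, washed out, then grown 72 h at 37 °C, 5% CO2; MTT 4 h, formazan in DMSO, A560. Dicoumarol cotreatment 25 µmol·L-1 for 2 h. IC50 from semilog plots of percent control.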

For series [3], the target named is T1, NAD(P)H dehydrogenase [quinone] 1 (Homo sapiens, UniProt P15559). The series is described as follows: Drug metabolism assessed as recombinant human NQO1-mediated NADPH oxidation to NADP+ per micromol of protein preincubated for 3 mins followed by NADPH addition measured at 2 s intervals for 5 mins by enzyme labelling instrument-based assay. Type of series: ADME. The gist of the method: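 NADPH recycling assay: quinones 0.1–50 µmol·L-1 with recombinant human NQO1 1.4 µg/mL in 50 mmol·L-1 potassium phosphate pH 7.4, 3 min preincubation, reaction started with NADPH 400 µmol·L-1; A340 every 2 s for 5 min at 22–25 °C. Slopes from linear 20 s–1 min, compared with no-compound reactions; at least triplicate.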

Series [4] has as its system A549. As to the kind of experiment: Antitumor activity against human A549 cells xenografted in athymic nude mouse assessed as tumor growth inhibition at 30 mg/kg, iv administered every other day over 21 days relative to vehicle control. It counts as functional. Particulars: 504 h, read-out: TGI. A digest of the protocol:
(§2)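 Athymic nude mice (7–8 weeks) given 5 × 10^6 log-phase A549 cells in the flank; randomized at mean tumor ~100 mm3 (5 mice/group) to vehicle, 15 or 30 mg/kg test agent in dilute HCl buffer pH 3, or positive control in saline; tail-vein injection every other day for three weeks. Caliper volume = a × b²/2, measured daily; wet tumor weight after euthanasia. TGI from weight; T/C = RTV(treated)/RTV(control) × 100, RTV = VT/V0.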
(In general: Xenograft models place foreign cells or tissue in a host animal.)

Series [5] concerns the target T1, NAD(P)H dehydrogenase [quinone] 1. The series is described as follows: Binding affinity to recombinant human NQO1 assessed as induction of ROS generation by measuring reduction of cytochrome C per min per mg of NQO1 by spectrophotometric analysis. A digest of the protocol:
(§3)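 Superoxide via cytochrome c reduction at 550 nm: 30 µmol·L-1 cytochrome c, 0.2 mmol·L-1 NADPH, recombinant human NQO1 0.1–3.0 µg/mL, quinone 25 µmol·L-1 in 25 mmol·L-1 Tris-HCl pH 7.4 with 0.7 mg/mL BSA and 0.1% Tween-20; dicoumarol 25 µmol·L-1 where stated. Initial rates from linear 0–30 s; at least triplicate.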

Series [6] is described as follows: Lipophilicity, log D of compound at pH 7.4. It counts as physicochemical. The conditions noted are these: buffer. The gist of the method: (§4)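 Neutral aqueous solubility and log D at pH 7.4 by Avdeef–Bucher potentiometric titration on a Gemini Profiler.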
In series [7] the test system is A549. The series is described as follows: Antitumor activity against human A549 cells xenografted in athymic nude mouse assessed as tumor proliferation rate at 30 mg/kg, iv administered every other day over 21 days relative to vehicle-treated control. It counts as functional. The gist of the method:
as §2

The target of series [8] is T1, NAD(P)H dehydrogenase [quinone] 1. The series is described as follows: Binding affinity to recombinant human NQO1 assessed as induction of ROS generation by measuring reduction of cytochrome C per min per mg of NQO1 by spectrophotometric analysis in presence of NQO1 inhibitor dicoumarol. The gist of the method: as §3
The test system of series [9] is A549. The series is described as follows: Cytotoxicity against human A549 cells expressing NQO1 after 2 hrs in presence of dicoumarol by MTT assay. The conditions noted are these: A549, 2 h. It counts as functional, cell-based. A digest of the protocol: as §1
Background: Formazan colour is commonly taken as a measure of viable cells.

In series [10] the test system is Mus musculus. The series is described as follows: Hepatotoxicity in athymic nude mouse at 15 to 30 mg/kg, iv administered every other day over 21 days relative to vehicle control. The conditions noted are these: in vivo, 504 h. Type of series: toxicity, organism-based. The gist of the method:
(§5)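 A549 xenograft nude mice, 5/group, dosed 15 or 30 mg/kg by tail vein every other day for three weeks in dilute HCl buffer pH 3; vehicle group as reference. Body weight tracked over treatment; liver examined for toxic signs.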

Series [11] in a line: Selectivity ratio of IC50 for NQO1-deficient human NCI-H596 cells to IC50 for human A549 cells expressing NQO1. Type of series: cell-based. The gist of the method: (§6)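 IC50 ratios from the 2 h-exposure/72 h MTT assay: A549 IC50 with 25 µmol·L-1 dicoumarol cotreatment divided by IC50 without; or H596 IC50 divided by A549 IC50.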
Series [12] in a line: Intrinsic aqueous solubility of compound by Avdeef-Bucher potentiometric titration assay. Type of series: physicochemical. Particulars: aqueous solution; read-out: Intrinsic_solubility. A digest of the protocol: as §4
A short description of series [13]: Cytotoxicity against human L02 cells after 2 hrs by MTT assay. The conditions noted are these: L02, 2 h. It counts as cell-based. A digest of the protocol: as §1
The subject of series [14] is A549. The series is described as follows: Antitumor activity against human A549 cells xenografted in athymic nude mouse assessed as tumor growth inhibition at 15 mg/kg, iv administered every other day over 21 days relative to vehicle control. It counts as functional, organism-based. A digest of the protocol: as §2
The test system of series [15] is Mus musculus. As to the kind of experiment: Toxicity in athymic nude mouse assessed as body weight loss at 15 to 30 mg/kg, iv administered every other day over 21 days relative to vehicle control. Type of series: organism-based. Particulars: in vivo, 504 h. A digest of the protocol:
as §5

The test system of a further series is NCI-H596. As to the kind of experiment: Cytotoxicity against NQO1-deficient human NCI-H596 cells after 2 hrs by MTT assay. Type of series: cell-based. Particulars: NCI-H596, 2 h. The gist of the method: as §1
For series [16], the system named is A549. The series is described as follows: Antitumor activity against human A549 cells xenografted in athymic nude mouse assessed as tumor volume at 30 mg/kg, iv administered every other day over 21 days (reference value: 1085.8 +/- 298.3 mm'3). It counts as functional. The gist of the method: as §2
In series [17] the test system is A549. The series is described as follows: Ratio of IC50 for human A549 cells expressing NQO1 in presence of NQO1 inhibitor dicoumarol to IC50 for human A549 cells expressing NQO1 in absence of NQO1 inhibitor dicoumarol. Type of series: functional. A digest of the protocol: as §6

Results on 13 compounds are retold here after ChEMBL document CHEMBL3751847, “Novel naphtho[2,1-d]oxazole-4,5-diones as NQO1 substrates with improved aqueous solubility: Design, synthesis, and in vivo antitumor evaluation” (Bioorg Med Chem, 2016).

In brackets after ≈: the same amount, converted by molar mass. Activity calls are given as the source filed them. The rule behind the calls is not given here.

T1 sequence (P15559 whole entry): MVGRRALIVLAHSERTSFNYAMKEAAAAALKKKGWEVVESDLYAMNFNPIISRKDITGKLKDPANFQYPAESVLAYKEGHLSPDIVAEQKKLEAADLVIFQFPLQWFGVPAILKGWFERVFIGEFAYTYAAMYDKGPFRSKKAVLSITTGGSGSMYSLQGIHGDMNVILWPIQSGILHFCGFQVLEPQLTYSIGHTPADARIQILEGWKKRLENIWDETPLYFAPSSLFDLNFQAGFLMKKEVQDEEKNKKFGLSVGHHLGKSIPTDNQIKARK

A word on the IC50: it is the midpoint of a concentration-inhibition curve. In series [1], `COc1ccc(NCc2nc3c(o2)-c2ccccc2C(=O)C3=O)cc1` showed a solubility at 8 h of over 100 µg/mL. This compound also had an IC50 in the series on A549 [2] of 13 µM. The Drug metabolism in series [3] was determined as 1063 µmol/min.
As usually defined, the logD is lipophilicity at a set pH, counting ionised and neutral species. A higher logD goes with a more lipophilic compound. What is called T/C is the ratio of treated to control. `CC1(C)CCC2=C(O1)c1ccccc1C(=O)C2=O` [LAPACHONE] registered a solubility at 8 h in [1] of under 100 µg/mL. Moreover, the inhibition in vivo at 30 mg/kg in the series on A549 [4] is 70.1%. Also, in [5], the outcome was Active. The IC50 in the series on A549 [2] is 3.7 µM. For the same compound, the logD in series [6] was 2.85. Also, the Drug metabolism in series [3] turned out to be 1210 µmol/min. The T/C in the series with A549 [7] came out at 29.5%.
As for `Cc1nc2c(o1)-c1ccccc1C(=O)C2=O`, in the series with A549 [2], the IC50 was found to be 20 µM. Further, the Drug metabolism in series [3] came to 1202 µmol/min.
As to `Cc1ccc(NCc2nc3c(o2)-c2ccccc2C(=O)C3=O)cc1`, in series [1], the solubility at 8 h is over 100 µg/mL. The compound also registered a concentration for half-maximal inhibition (IC50) with A549 [2] of 12 µM. For the same compound, the Drug metabolism in series [3] turned out to be 968 µmol/min.
Consider `O=C1C(=O)c2nc(CN3CCN(c4ccccc4)CC3)oc2-c2ccccc21`, for which, in [1], the solubility at 8 h was over 100 µg/mL. The compound further gave a 50% inhibitory concentration (IC50) in the series on A549 [2] of 7.6 µM. In addition, in [3], the Drug metabolism was determined as 1139 µmol/min.
Regarding `CCc1nc2c(o1)-c1ccccc1C(=O)C2=O`, half-maximal inhibition in the series with A549 [2] (IC50) was put at 7.6 µM. Besides, the Drug metabolism in series [3] was 955 µmol/min.
Take `COc1cccc(NCc2nc3c(o2)-c2ccccc2C(=O)C3=O)c1`: in [1], the solubility at 8 h is over 100 µg/mL. The compound also registered an IC50 in the series with A549 [2] of 15 µM. The Drug metabolism in [3] is 955 µmol/min.
The compound `O=C1C(=O)c2nc(CN3CCN(Cc4ccccc4)CC3)oc2-c2ccccc21` returned a solubility at 8 h in [1] of over 500 µg/mL. In addition, in the series with A549 [4], the inhibition in vivo at 30 mg/kg amounted to 55.6%. Also, the Activity result is reported as “Not Active” in series [8]; “Non-toxic” in the series on Mus musculus [10]; “Active” in series [5]; “Non-toxic” in the series with Mus musculus [15]; 440.8 mm3 in the series on A549 [16]. Further, the half-inhibitory concentration (IC50) in the series on A549 [9] worked out at 64 µM; with A549 [2], 4.6 µM; in series [13], 70 µM; with NCI-H596, 57 µM. The results for the “Ratio IC50” value (in series [11]; with A549 [17]) were over 12 and over 7, respectively. In series [6], this compound yielded a log distribution coefficient (logD) of 1.88. Also, in series [12], the solubility amounted to 125 µg/mL (≈ 323 µM). In addition, the TGI entry with A549 [14] is “Active”. In series [3], the Drug metabolism was determined as 1360 µmol/min. Further, the T/C in the series on A549 [7] is 41.4%.
Take `CN(C)Cc1nc2c(o1)-c1ccccc1C(=O)C2=O`: the solubility at 8 h in series [1] was over 100 µg/mL. Besides, in the series with A549 [2], the IC50 was 8.7 µM. The Drug metabolism in [3] is 939 µmol/min.
In series [1], `O=C1C(=O)c2nc(CN3CCOCC3)oc2-c2ccccc21` displayed a solubility at 8 h of over 100 µg/mL. Half-maximal inhibition in the series on A549 [2] (IC50) was put at 6.9 µM. For the same compound, the Drug metabolism in series [3] is 686 µmol/min.
`O=C1C(=O)c2nc(CNc3ccc(Cl)cc3)oc2-c2ccccc21`: in [1], the solubility at 8 h is under 100 µg/mL. In the series on A549 [2], this compound came in with an IC50 of 19 µM. The logD in [6] was found to be 2.65. In addition, the solubility in series [12] was found to be 38 µg/mL (≈ 112 µM). In [3], the Drug metabolism is 1522 µmol/min.
Regarding `O=C1C(=O)c2nc(CNc3cccc(F)c3)oc2-c2ccccc21`, the solubility at 8 h in series [1] is under 100 µg/mL. Further, half-maximal inhibition in the series with A549 [2] (IC50) required 5.2 µM. In addition, the logD in series [6] came to 3.18. The solubility in [12] was found to be 44 µg/mL (≈ 137 µM). In addition, the Drug metabolism in [3] came out at 1391 µmol/min.
As for `COc1ccccc1NCc1nc2c(o1)-c1ccccc1C(=O)C2=O`, the solubility at 8 h in series [1] is over 100 µg/mL. In the series on A549 [2], the IC50 turned out to be 11 µM. The Drug metabolism in series [3] came out at 990 µmol/min.
